# Experimental data: the RNAGym collection of RNA variant scans (doi:10.1038/s41586-018-0170-7)
# B1: tRNA (parent)
# chain: GUUCCGUUGGCGUAAUGGUAACGCGUCUCCCUCCUAAGGAGAAGACUGCGGGUUCGAGUCCCGUACGGAACG
# Variants of: B1
# Experiment: yeast fitness, log relative to wild type (ln ratio); higher = fitter; tRNA-Arg(CCU), competitive growth, 37 C, 1 M NaCl
# Method in brief: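 Fitness is the natural log of each genotype's generations divided by the wild type's. Generations were derived as OD-scaled log2 output/input frequency from 125 bp paired-end Illumina counts, weighting replicates by inverse variance. Pools of the tRNA-Arg(CCU) variant library, on a HIS3 centromeric plasmid in BY4742 lacking the chromosomal gene, grew ~6.5 generations (~26.5 h) in SC-HIS 1M NaCl at 37 °C after 4 generations in SC-HIS at 30 °C.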
row,Variant,yeast fitness (ln)
1,G1A U2G G6U C46U C66A A69G A70G C71U,-0.416
2,U2C A43C A69G,-0.0815
3,G1A U2G G6U C46U C66U A70G C71U,-0.216
4,G1A U2G G6U C27U C46U C66U A69G A70G C71U,-0.339
5,G1A U2G G6U C27U C66A A70U C71U,-0.168
6,G1A U2G G6U C46U C66U C71U,-0.257
7,G1A U2G G6U C27U C46U C66A A69G A70U C71U,-0.513
8,G1A U2G G6U C27U C46U A70U,-0.217
9,G1A U2G G6U C27U C46U A70G,-0.274
10,G1A U2G G6U C46U C66U A69G C71U,-0.466
11,G1A U2G G6U C66U A70G C71U,-0.264
12,G1A U2G G6U C27U A43C C66U A69G A70G C71U,-0.491
13,U2C A43C C46U A70G C71U,0.00238
14,G1A U2G G6U C27U A43C C46U C66U,-0.434
15,G1A U2G G6U C71U,-0.196
16,G1A U2G G6U C46U A69G A70U C71U,-0.279
17,G1A U2G G6U C27U C46U C66A A69G A70G C71U,-0.417
18,G1A U2G G6U C27U C46U A69G A70G,-0.474
19,G1A U2G G6U C27U C46U A69G A70U,-0.314
20,G1A U2G G6U C66A A69G A70U,-0.293
21,G1A U2G G6U C27U C46U C66U A70G C71U,-0.307

row,Variant,yeast fitness (ln)
1,G1A U2G G6U C27U C66A A69G A70U C71U,-0.404
2,G1A U2G G6U C27U A43C C46U C66U C71U,-0.526
3,G1A U2G G6U C27U C66A C71U,-0.273
4,G1A U2G G6U C27U A69G A70G,-0.376
5,G1A U2G G6U C27U A69G A70U,-0.362
6,G1A U2G G6U C46U C66A A69G A70U,-0.0992
7,U2C A43C C46U A69G,-0.182
8,G1A U2G G6U C46U C66A A69G A70U C71U,-0.227
9,G1A U2G G6U C27U A43C C71U,-0.329
10,G1A U2G G6U C46U C66U A69G A70G,-0.347
11,G1A U2G G6U C46U C66U A69G A70U,-0.288
12,G1A U2G G6U C27U A43C C66U A70U C71U,-0.429
13,G1A U2G G6U C66A A70G C71U,-0.525
14,G1A U2G G6U C27U C46U A69G A70U C71U,-0.43
15,G1A U2G G6U C27U C46U C66A A70U C71U,-0.0752
16,U2C A43C A69G A70G,-0.0256
17,U2C A43C A69G A70U,-0.235
18,G1A U2G G6U C27U C66U A69G C71U,-0.425
19,G1A U2G G6U C27U C66A A69G A70G C71U,-0.408
20,G1A U2G G6U C46U A69G C71U,-0.3
21,G1A U2G G6U C27U C46U C66A A70G,-0.148

row,Variant,yeast fitness (ln)
1,G1A U2G G6U C27U C46U C66A A70U,-0.322
2,G1A U2G G6U C66U A69G A70U,-0.386
3,G1A U2G G6U C46U C66A A70U C71U,0.00484
4,U2C A43C C46U C66A A69G A70U C71U,-0.374
5,G1A U2G G6U C27U C46U C71U,-0.259
6,G1A U2G G6U C46U C66U A70U,-0.184
7,G1A U2G G6U C46U C66U A70G,-0.238
8,U2C A43C C46U C66A A70G,-0.058
9,U2C A43C C46U C66A A70U,-0.0333
10,G1A U2G G6U C46U A70U C71U,-0.511
11,G1A U2G G6U C27U C46U C66U A69G C71U,-0.434
12,G1A U2G G6U C27U A69G A70U C71U,-0.404
13,G1A U2G G6U C66U C71U,-0.249
14,G1A U2G G6U C46U A70G C71U,-0.257
15,G1A U2G G6U C27U A43C C66A A70U C71U,-0.433
16,G1A U2G G6U C27U A43C C46U C66U A70G,-0.564
17,G1A U2G G6U C27U A43C C46U C66U A70U,-0.383
18,G1A U2G G6U C27U C66U A70U C71U,-0.434
19,G1A U2G G6U C27U C46U A70G C71U,-0.368
20,U2C A43C C46U A70G,-0.00469
21,U2C A43C C46U A70U,-0.0182

row,Variant,yeast fitness (ln)
1,G1A U2G G6U C66A C71U,-0.193
2,G1A U2G G6U C27U A43C C46U C71U,-0.277
3,G1A U2G G6U C27U C46U,-0.217
4,G1A U2G G6U C27U A43C C46U C66U A70G C71U,-0.466
5,G1A U2G G6U C27U C46U C66A C71U,-0.175
6,G1A U2G G6U C27U A43C C66U A69G A70U C71U,-0.54
7,G1A U2G G6U C66A A69G A70U C71U,-0.335
8,U2C A43C C46U C66A A69G A70G C71U,-0.097
9,U2C A43C C46U A69G C71U,-0.0944
10,U2C A43C A69G C71U,-0.138
11,G1A U2G G6U C66A A69G A70G C71U,-0.325
12,G1A U2G G6U C27U A43C C46U C66U A69G A70G C71U,-0.475
13,G1A U2G G6U C46U A69G A70U,-0.211
14,G1A U2G G6U C46U A69G A70G,-0.247
15,U2C A43C C46U C66A,0.0909
16,U2C A43C A70G C71U,-0.0158
17,G1A U2G G6U C66A A70U C71U,-0.0122
18,G1A U2G G6U C27U C71U,-0.358
19,G1A U2G G6U C27U A70G C71U,-0.326
20,G1A U2G G6U C46U A70U,-0.246
